# Assay results reported in ChEMBL document CHEMBL3861966, “Di-nor- and 17-nor-pimaranes from Icacina trichantha” (J Nat Prod, 2016).
# Assays:
# Type in all cases: functional, cell-based
# [1] = Cytotoxicity against human MDA-MB-435 cells assessed as decrease in cell viability after 72 hrs by cell titer 96 one solution assay; details: MDA-MB-435, 72 h
# How it was run: (§1)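 Cells grown at 37 °C, 5% CO2 in RPMI 1640 with 10% FBS, penicillin 100 units/mL, streptomycin 100 μg/mL. Log-phase cells trypsinized, washed twice, seeded at 5000/well, left overnight. DMSO-dissolved samples added at 20, 4, 0.8, 0.16, 0.032 μM (final DMSO 0.5%). After 72 h at 37 °C, viable cells read by MTS-type absorbance kit. IC50 in μM relative to DMSO control.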
# [2] = Cytotoxicity against human OVCAR3 cells assessed as decrease in cell viability after 72 hrs by cell titer 96 one solution assay; details: OVCAR-3, 72 h; how it was run: as §1
# [3] = Cytotoxicity against human MDA-MB-231 cells assessed as decrease in cell viability after 72 hrs by cell titer 96 one solution assay; details: MDA-MB-231, 72 h; how it was run: as §1
SMILES,IC50 [1] [µM],IC50 [2] [µM],IC50 [3] [µM]
COc1cc2c(c3occc13)[C@@H](O)[C@@]1(O)OC[C@@]23CCC(=O)[C@@H](C)[C@@H]31,> 20,> 20,> 20
COc1cc2c(c(O)c1C=O)C[C@H]1OC(=O)[C@]3(C)[C@H]1[C@]21CC[C@]3(O)OC1,> 20,> 20,> 20
COc1cc2c(c3occc13)[C@H](O)[C@H]1OC(=O)[C@]3(C)[C@H]1[C@]21CC[C@]3(O)OC1,> 20,> 20,> 20
C[C@]12C(=O)O[C@@H]3C[C@H]4C5=C(CC[C@H]4[C@]4(CO[C@@]1(O)[C@@H](O)C4)[C@@H]32)C(=O)CO5,1.48,3.23,2.85
COc1cc2c(c3occc13)[C@H]1OC3O[C@@]4(O)CC[C@@]23[C@H]2[C@@H]1OC(=O)[C@]24C,> 20,> 20,> 20
C[C@]12C(=O)O[C@@H]3[C@@H](O)[C@H]4c5occc5C(=O)C[C@H]4[C@]4(CO[C@@]1(O)[C@@H](O)C4)[C@@H]32,2.91,7.53,7.6
CC[C@]1(O)C[C@@H]2CN(CCc3c([nH]c4ccccc34)[C@@](C(=O)OC)(c3cc4c(cc3OC)N(C)[C@H]3[C@@](O)(C(=O)OC)[C@H](OC(C)=O)[C@]5(CC)C=CCN6CC[C@]43[C@@H]65)C2)C1 [VINBLASTINE],0.00049,,
